Test results published in ChEMBL document CHEMBL3769341, “Discovery and Characterization of GSK2801, a Selective Chemical Probe for the Bromodomains BAZ2A and BAZ2B” (J Med Chem, 2016).
Active and inactive are the calls of the source. The calls are words filed in the database; no cut-off is given here.

Legend:
[1] = target: Bromodomain-containing protein 9 (Homo sapiens) (UniProt Q9H8M2); assay: Binding affinity to biotinylated C-terminal Avi/His-TEV-fused BRD9 (unknown origin) expressed in Escherichia coli by isothermal titration calorimetric analysis
[2] = target: Histone-lysine N-methyltransferase ASH1L (Homo sapiens) (UniProt Q9NR48); assay: Binding affinity to biotinylated ASH1L bromodomain (unknown origin) expressed in Escherichia coli at 0.2 to 1 uM by Biolayer Interferometric analysis
Summary of the method: (§1)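 Bromodomains carrying a BirA biotin ligase targeting sequence, coexpressed with BirA in bacteria to give homogeneous in vivo biotin labelling, checked by mass spectrometry. Biotinylated proteins probed by biolayer interferometry with compound at two concentrations, 0.2 and 1.0 μM.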

[3] = target: ATPase family AAA domain-containing protein 2 (Homo sapiens) (UniProt Q6PL18); assay: Binding affinity to biotinylated ATAD2 (unknown origin) expressed in Escherichia coli at 0.2 to 1 uM by Biolayer Interferometric analysis; summary of the method: as §1
[4] = target: Tyrosine-protein kinase BAZ1B (Homo sapiens) (UniProt Q9UIG0); assay: Binding affinity to biotinylated BAZ1B (unknown origin) expressed in Escherichia coli at 0.2 to 1 uM by Biolayer Interferometric analysis; summary of the method: as §1
[5] = target: Bromodomain-containing protein 1 (Homo sapiens) (UniProt O95696); assay: Binding affinity to biotinylated BRD1 (unknown origin) expressed in Escherichia coli at 0.2 to 1 uM by Biolayer Interferometric analysis; summary of the method: as §1
[6] = target: Bromodomain-containing protein 2 (Homo sapiens) (UniProt P25440); assay: Binding affinity to biotinylated BRD2 bromodomain-1 (unknown origin) expressed in Escherichia coli at 0.2 to 1 uM by Biolayer Interferometric analysis; summary of the method: as §1
[7] = target: Bromodomain-containing protein 2 (Homo sapiens) (UniProt P25440); assay: Binding affinity to biotinylated BRD2 bromodomain-2 (unknown origin) expressed in Escherichia coli at 0.2 to 1 uM by Biolayer Interferometric analysis; summary of the method: as §1
[8] = target: Bromodomain-containing protein 3 (Homo sapiens) (UniProt Q15059); assay: Binding affinity to biotinylated BRD3 bromodomain-1 (unknown origin) expressed in Escherichia coli at 0.2 to 1 uM by Biolayer Interferometric analysis; summary of the method: as §1
[9] = target: Bromodomain-containing protein 3 (Homo sapiens) (UniProt Q15059); assay: Binding affinity to biotinylated BRD3 bromodomain-2 (unknown origin) expressed in Escherichia coli at 0.2 to 1 uM by Biolayer Interferometric analysis; summary of the method: as §1
[10] = target: Bromodomain-containing protein 4 (Homo sapiens) (UniProt O60885); assay: Binding affinity to biotinylated BRD4 bromodomain-1 (unknown origin) expressed in Escherichia coli at 0.2 to 1 uM by Biolayer Interferometric analysis; summary of the method: as §1
[11] = target: Bromodomain-containing protein 4 (Homo sapiens) (UniProt O60885); assay: Binding affinity to biotinylated BRD4 bromodomain-2 (unknown origin) expressed in Escherichia coli at 0.2 to 1 uM by Biolayer Interferometric analysis; summary of the method: as §1
[12] = target: Bromodomain-containing protein 7 (Homo sapiens) (UniProt Q9NPI1); assay: Binding affinity to biotinylated BRD7 (unknown origin) expressed in Escherichia coli at 0.2 to 1 uM by Biolayer Interferometric analysis; summary of the method: as §1
[13] = target: Bromodomain testis-specific protein (Homo sapiens) (UniProt Q58F21); assay: Binding affinity to biotinylated BRDT bromodomain-1 (unknown origin) expressed in Escherichia coli at 0.2 to 1 uM by Biolayer Interferometric analysis; summary of the method: as §1
[14] = target: Bromodomain testis-specific protein (Homo sapiens) (UniProt Q58F21); assay: Binding affinity to biotinylated BRDT bromodomain-2 (unknown origin) expressed in Escherichia coli at 0.2 to 1 uM by Biolayer Interferometric analysis; summary of the method: as §1
Peregrin (Homo sapiens) = Peregrin (Homo sapiens) (UniProt P55201); assay: Binding affinity to biotinylated BRPF1 bromodomain-1 (unknown origin) expressed in Escherichia coli at 0.2 to 1 uM by Biolayer Interferometric analysis; summary of the method: as §1
[15] = target: Bromodomain and WD repeat-containing protein 3 (Homo sapiens) (UniProt Q6RI45); assay: Binding affinity to biotinylated BRWD3 bromodomain-2 (unknown origin) expressed in Escherichia coli at 0.2 to 1 uM by Biolayer Interferometric analysis; summary of the method: as §1
[16] = target: Chromatin remodeling regulator CECR2 (Homo sapiens) (UniProt Q9BXF3); assay: Binding affinity to biotinylated CECR2 (unknown origin) expressed in Escherichia coli at 0.2 to 1 uM by Biolayer Interferometric analysis; summary of the method: as §1
[17] = target: CREB-binding protein (Homo sapiens) (UniProt Q92793); assay: Binding affinity to biotinylated CREBBP (unknown origin) expressed in Escherichia coli at 0.2 to 1 uM by Biolayer Interferometric analysis; summary of the method: as §1
[18] = target: Histone acetyltransferase p300 (Homo sapiens) (UniProt Q09472); assay: Binding affinity to biotinylated EP300 (unknown origin) expressed in Escherichia coli at 0.2 to 1 uM by Biolayer Interferometric analysis; summary of the method: as §1
[19] = target: Nucleosome-remodeling factor subunit BPTF (Homo sapiens) (UniProt Q12830); assay: Binding affinity to biotinylated FALZ (unknown origin) expressed in Escherichia coli at 0.2 to 1 uM by Biolayer Interferometric analysis; summary of the method: as §1
[20] = target: Histone acetyltransferase KAT2A (Homo sapiens) (UniProt Q92830); assay: Binding affinity to biotinylated GCN5L2 (unknown origin) expressed in Escherichia coli at 0.2 to 1 uM by Biolayer Interferometric analysis; summary of the method: as §1
[21] = target: ATPase family AAA domain-containing protein 2B (Homo sapiens) (UniProt Q9ULI0); assay: Binding affinity to biotinylated KIAA1240 (unknown origin) expressed in Escherichia coli at 0.2 to 1 uM by Biolayer Interferometric analysis; summary of the method: as §1
[22] = target: Protein polybromo-1 (Homo sapiens) (UniProt Q86U86); assay: Binding affinity to biotinylated PB1 bromodomain-1 (unknown origin) expressed in Escherichia coli at 0.2 to 1 uM by Biolayer Interferometric analysis; summary of the method: as §1
[23] = target: Protein polybromo-1 (Homo sapiens) (UniProt Q86U86); assay: Binding affinity to biotinylated PB1 bromodomain-2 (unknown origin) expressed in Escherichia coli at 0.2 to 1 uM by Biolayer Interferometric analysis; summary of the method: as §1
[24] = target: Protein polybromo-1 (Homo sapiens) (UniProt Q86U86); assay: Binding affinity to biotinylated PB1 bromodomain-4 (unknown origin) expressed in Escherichia coli at 0.2 to 1 uM by Biolayer Interferometric analysis; summary of the method: as §1
[25] = target: Protein polybromo-1 (Homo sapiens) (UniProt Q86U86); assay: Binding affinity to biotinylated PB1 bromodomain-5 (unknown origin) expressed in Escherichia coli at 0.2 to 1 uM by Biolayer Interferometric analysis; summary of the method: as §1
[26] = target: Protein polybromo-1 (Homo sapiens) (UniProt Q86U86); assay: Binding affinity to biotinylated PB1 bromodomain-6 (unknown origin) expressed in Escherichia coli at 0.2 to 1 uM by Biolayer Interferometric analysis; summary of the method: as §1
[27] = target: Histone acetyltransferase KAT2B (Homo sapiens) (UniProt Q92831); assay: Binding affinity to biotinylated PCAF (unknown origin) expressed in Escherichia coli at 0.2 to 1 uM by Biolayer Interferometric analysis; summary of the method: as §1
[28] = target: PH-interacting protein (Homo sapiens) (UniProt Q8WWQ0); assay: Binding affinity to biotinylated PHIP (unknown origin) expressed in Escherichia coli at 0.2 to 1 uM by Biolayer Interferometric analysis; summary of the method: as §1
[29] = target: SWI/SNF-related matrix-associated actin-dependent regulator of chromatin subfamily A member 2 (Homo sapiens) (UniProt P51531); assay: Binding affinity to biotinylated SMARCA2 (unknown origin) expressed in Escherichia coli at 0.2 to 1 uM by Biolayer Interferometric analysis; summary of the method: as §1
[30] = target: SWI/SNF-related matrix-associated actin-dependent regulator of chromatin subfamily A member 4 (Homo sapiens) (UniProt P51532); assay: Binding affinity to biotinylated SMARCA4 (unknown origin) expressed in Escherichia coli at 0.2 to 1 uM by Biolayer Interferometric analysis; summary of the method: as §1
[31] = target: Transcription initiation factor TFIID subunit 1 (Homo sapiens) (UniProt P21675); assay: Binding affinity to biotinylated TAF1 bromodomain-1 (unknown origin) expressed in Escherichia coli at 0.2 to 1 uM by Biolayer Interferometric analysis; summary of the method: as §1
[32] = target: Transcription initiation factor TFIID subunit 1 (Homo sapiens) (UniProt P21675); assay: Binding affinity to biotinylated TAF1 bromodomain-2 (unknown origin) expressed in Escherichia coli at 0.2 to 1 uM by Biolayer Interferometric analysis; summary of the method: as §1
[33] = target: Transcription initiation factor TFIID subunit 1-like (Homo sapiens) (UniProt Q8IZX4); assay: Binding affinity to biotinylated TAF1L bromodomain-1 (unknown origin) expressed in Escherichia coli at 0.2 to 1 uM by Biolayer Interferometric analysis; summary of the method: as §1
[34] = target: Transcription intermediary factor 1-alpha (Homo sapiens) (UniProt O15164); assay: Binding affinity to biotinylated TIF1 bromodomain-1 (unknown origin) expressed in Escherichia coli at 0.2 to 1 uM by Biolayer Interferometric analysis; summary of the method: as §1
[35] = target: Transcription intermediary factor 1-beta (Homo sapiens) (UniProt Q13263); assay: Binding affinity to biotinylated TRIM28 (unknown origin) expressed in Escherichia coli at 0.2 to 1 uM by Biolayer Interferometric analysis; summary of the method: as §1
[36] = target: Bromodomain and WD repeat-containing protein 1 (Homo sapiens) (UniProt Q9NSI6); assay: Binding affinity to biotinylated WDR9 (unknown origin) expressed in Escherichia coli at 0.2 to 1 uM by Biolayer Interferometric analysis; summary of the method: as §1
[37] = target: Nuclear body protein SP140 (Homo sapiens) (UniProt Q13342); assay: Binding affinity to biotinylated SP140 (unknown origin) expressed in Escherichia coli at 0.2 to 1 uM by Biolayer Interferometric analysis; summary of the method: as §1
[38] = target: Transcription initiation factor TFIID subunit 1-like (Homo sapiens) (UniProt Q8IZX4); assay: Binding affinity to biotinylated TAF1L bromodomain-2 (unknown origin) expressed in Escherichia coli at 0.2 to 1 uM by Biolayer Interferometric analysis; summary of the method: as §1
[39] = target: Bromodomain adjacent to zinc finger domain protein 2B (Homo sapiens) (UniProt Q9UIF8); assay: Binding affinity to biotinylated C-terminal Avi/His-TEV-tagged BAZ2B (unknown origin) expressed in Escherichia coli at 0.2 to 1 uM by Biolayer Interferometric analysis; summary of the method: as §1

Bromodomain-containing protein 3 (Homo sapiens), sequence (Q15059 2-726 limits assumed): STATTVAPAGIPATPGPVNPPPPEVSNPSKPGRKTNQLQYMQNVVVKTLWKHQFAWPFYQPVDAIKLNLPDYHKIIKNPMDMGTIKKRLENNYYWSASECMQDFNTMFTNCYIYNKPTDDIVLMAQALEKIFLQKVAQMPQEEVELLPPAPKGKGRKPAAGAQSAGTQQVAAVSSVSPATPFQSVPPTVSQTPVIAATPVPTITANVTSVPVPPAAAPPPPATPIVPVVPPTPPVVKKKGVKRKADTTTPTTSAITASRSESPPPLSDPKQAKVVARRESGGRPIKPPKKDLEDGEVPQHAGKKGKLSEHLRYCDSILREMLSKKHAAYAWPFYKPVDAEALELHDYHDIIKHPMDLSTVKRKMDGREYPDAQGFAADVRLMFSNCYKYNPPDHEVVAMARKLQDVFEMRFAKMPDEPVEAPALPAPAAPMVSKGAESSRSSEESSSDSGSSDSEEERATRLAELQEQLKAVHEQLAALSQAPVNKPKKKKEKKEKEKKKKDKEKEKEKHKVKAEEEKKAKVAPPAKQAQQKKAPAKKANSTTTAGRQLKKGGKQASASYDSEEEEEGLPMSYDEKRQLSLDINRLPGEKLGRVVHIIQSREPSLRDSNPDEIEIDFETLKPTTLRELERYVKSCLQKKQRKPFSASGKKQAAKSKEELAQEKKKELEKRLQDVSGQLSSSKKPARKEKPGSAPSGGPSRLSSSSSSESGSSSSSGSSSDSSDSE
Bromodomain-containing protein 2 (Homo sapiens), sequence (P25440 whole entry, looked up): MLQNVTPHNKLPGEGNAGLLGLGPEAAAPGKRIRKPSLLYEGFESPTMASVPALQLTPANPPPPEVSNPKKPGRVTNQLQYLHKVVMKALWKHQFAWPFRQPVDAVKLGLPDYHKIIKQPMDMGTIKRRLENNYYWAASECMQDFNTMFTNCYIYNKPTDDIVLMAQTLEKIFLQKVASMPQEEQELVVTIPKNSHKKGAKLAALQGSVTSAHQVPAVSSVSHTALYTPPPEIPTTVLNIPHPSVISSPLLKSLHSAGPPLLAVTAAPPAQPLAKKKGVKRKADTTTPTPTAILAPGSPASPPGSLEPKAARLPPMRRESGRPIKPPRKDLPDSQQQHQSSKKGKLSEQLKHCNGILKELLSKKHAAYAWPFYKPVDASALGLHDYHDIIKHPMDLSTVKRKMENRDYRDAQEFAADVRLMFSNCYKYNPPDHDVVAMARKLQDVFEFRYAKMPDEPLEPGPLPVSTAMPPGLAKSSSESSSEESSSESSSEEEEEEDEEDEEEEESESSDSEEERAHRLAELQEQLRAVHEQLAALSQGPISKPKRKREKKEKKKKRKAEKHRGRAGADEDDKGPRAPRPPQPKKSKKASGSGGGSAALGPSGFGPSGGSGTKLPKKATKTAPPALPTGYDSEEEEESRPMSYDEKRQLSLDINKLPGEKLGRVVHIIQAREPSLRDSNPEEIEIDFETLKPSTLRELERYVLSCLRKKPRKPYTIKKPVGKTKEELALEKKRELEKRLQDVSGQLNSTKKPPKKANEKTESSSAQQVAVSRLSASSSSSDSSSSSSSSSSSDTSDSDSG
Protein polybromo-1 (Homo sapiens), sequence (Q86U86 whole entry): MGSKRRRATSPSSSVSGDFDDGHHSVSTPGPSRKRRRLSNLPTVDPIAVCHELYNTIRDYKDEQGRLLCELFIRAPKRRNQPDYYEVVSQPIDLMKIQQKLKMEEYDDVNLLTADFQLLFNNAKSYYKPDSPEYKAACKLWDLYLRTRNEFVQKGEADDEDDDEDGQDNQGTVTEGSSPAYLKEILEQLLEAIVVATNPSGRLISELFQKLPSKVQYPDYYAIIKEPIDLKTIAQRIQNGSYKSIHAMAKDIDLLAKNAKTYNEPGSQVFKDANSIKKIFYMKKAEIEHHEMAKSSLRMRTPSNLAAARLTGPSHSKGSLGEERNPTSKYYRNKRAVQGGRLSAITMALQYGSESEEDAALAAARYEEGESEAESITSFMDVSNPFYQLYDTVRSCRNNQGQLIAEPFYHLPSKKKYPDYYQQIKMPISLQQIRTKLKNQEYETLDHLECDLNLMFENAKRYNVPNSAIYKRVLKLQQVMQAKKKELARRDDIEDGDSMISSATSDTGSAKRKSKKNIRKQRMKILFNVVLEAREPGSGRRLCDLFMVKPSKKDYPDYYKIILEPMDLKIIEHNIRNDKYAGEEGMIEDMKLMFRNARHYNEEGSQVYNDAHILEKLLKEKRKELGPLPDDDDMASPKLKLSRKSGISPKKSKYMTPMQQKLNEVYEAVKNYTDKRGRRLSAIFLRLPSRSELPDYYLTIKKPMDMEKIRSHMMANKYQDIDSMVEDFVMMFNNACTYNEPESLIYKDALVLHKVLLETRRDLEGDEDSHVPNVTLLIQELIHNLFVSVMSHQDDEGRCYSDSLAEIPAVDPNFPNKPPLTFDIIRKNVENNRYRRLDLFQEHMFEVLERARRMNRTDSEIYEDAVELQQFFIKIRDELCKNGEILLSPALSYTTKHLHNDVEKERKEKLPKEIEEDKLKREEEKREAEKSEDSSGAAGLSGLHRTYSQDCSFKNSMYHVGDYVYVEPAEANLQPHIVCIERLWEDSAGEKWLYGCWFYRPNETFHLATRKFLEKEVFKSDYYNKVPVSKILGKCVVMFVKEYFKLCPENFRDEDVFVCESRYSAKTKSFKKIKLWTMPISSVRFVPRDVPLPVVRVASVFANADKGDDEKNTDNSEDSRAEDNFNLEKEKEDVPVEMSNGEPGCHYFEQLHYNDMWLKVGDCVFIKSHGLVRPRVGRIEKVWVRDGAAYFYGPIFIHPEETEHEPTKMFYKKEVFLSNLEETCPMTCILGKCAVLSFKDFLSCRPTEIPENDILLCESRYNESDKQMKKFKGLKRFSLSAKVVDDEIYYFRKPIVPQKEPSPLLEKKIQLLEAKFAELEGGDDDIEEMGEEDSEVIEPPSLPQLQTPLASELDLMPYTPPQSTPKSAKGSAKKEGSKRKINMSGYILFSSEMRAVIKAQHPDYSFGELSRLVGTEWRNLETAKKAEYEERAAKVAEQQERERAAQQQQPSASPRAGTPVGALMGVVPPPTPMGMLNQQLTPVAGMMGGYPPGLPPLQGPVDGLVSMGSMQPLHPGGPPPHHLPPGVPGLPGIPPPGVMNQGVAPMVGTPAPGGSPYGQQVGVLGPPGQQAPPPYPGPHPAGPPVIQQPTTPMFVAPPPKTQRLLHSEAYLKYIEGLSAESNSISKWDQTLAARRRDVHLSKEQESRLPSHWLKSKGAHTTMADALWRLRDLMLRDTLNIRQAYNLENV
Transcription initiation factor TFIID subunit 1 (Homo sapiens), sequence (P21675 whole entry): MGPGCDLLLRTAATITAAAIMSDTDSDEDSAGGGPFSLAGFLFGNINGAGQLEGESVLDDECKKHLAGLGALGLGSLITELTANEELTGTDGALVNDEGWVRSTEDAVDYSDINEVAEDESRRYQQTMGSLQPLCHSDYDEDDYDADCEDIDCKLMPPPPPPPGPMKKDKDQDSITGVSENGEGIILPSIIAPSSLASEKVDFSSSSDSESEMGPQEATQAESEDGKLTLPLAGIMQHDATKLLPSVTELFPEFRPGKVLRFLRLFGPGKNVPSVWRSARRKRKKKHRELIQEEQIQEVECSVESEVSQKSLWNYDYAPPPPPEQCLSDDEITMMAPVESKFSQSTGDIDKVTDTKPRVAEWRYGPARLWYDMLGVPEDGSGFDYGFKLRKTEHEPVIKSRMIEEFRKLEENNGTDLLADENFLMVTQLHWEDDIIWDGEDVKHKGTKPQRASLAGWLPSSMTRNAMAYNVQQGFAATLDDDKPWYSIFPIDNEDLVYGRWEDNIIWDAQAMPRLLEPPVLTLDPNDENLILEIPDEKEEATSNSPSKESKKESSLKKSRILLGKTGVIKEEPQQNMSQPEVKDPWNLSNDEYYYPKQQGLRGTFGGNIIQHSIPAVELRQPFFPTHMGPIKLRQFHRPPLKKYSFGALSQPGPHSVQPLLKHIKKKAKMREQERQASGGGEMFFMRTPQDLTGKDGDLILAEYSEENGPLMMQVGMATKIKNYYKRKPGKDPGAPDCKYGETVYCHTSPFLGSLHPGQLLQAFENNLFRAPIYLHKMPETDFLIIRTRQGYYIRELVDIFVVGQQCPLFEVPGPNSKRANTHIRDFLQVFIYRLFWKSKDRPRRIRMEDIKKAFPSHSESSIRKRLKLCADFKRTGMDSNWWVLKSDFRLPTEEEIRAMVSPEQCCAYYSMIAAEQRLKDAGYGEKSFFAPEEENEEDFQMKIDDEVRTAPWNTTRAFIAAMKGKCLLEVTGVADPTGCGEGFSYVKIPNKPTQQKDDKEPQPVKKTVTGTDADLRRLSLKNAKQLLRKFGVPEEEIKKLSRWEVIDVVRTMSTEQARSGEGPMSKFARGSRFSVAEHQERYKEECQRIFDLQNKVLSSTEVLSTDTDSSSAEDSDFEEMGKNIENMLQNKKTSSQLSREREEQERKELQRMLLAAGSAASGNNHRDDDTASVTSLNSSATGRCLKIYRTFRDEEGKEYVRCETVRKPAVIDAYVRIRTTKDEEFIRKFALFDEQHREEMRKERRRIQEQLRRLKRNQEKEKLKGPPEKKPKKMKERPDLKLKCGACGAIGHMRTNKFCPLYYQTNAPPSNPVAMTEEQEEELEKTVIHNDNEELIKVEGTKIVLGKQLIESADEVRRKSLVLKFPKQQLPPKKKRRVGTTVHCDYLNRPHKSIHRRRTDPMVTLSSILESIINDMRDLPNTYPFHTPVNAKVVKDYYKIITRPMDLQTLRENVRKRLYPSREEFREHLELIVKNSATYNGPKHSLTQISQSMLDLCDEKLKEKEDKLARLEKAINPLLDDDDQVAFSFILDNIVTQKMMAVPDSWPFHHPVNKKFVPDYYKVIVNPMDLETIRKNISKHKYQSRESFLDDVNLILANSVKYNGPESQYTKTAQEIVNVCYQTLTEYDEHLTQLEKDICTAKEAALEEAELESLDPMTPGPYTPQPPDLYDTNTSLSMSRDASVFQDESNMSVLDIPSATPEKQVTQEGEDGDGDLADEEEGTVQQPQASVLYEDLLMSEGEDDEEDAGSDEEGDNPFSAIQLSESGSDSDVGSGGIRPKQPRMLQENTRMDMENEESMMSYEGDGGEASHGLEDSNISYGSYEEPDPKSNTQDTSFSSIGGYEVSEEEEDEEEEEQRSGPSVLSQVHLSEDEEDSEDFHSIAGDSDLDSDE

## CCCOc1ccn2c(C(C)=O)cc(-c3ccccc3S(C)(=O)=O)c2c1
[1]
  Kb: 0.826 ×10⁶ /M
[2]
  Activity: inactive
[3]
  Activity: inactive
[4]
  Activity: inactive
[5]
  Activity: inactive
[6]
  Activity: inactive
[7]
  Activity: inactive
[8]
  Activity: inactive
[9]
  Activity: inactive
[10]
  Activity: inactive
[11]
  Activity: inactive
[12]
  Activity: inactive
[13]
  Activity: inactive
[14]
  Activity: inactive
Peregrin (Homo sapiens)
  Activity: inactive
[15]
  Activity: inactive
[16]
  Activity: inactive
[17]
  Activity: inactive
[18]
  Activity: inactive
[19]
  Activity: inactive
[20]
  Activity: inactive
[21]
  Activity: inactive
[22]
  Activity: inactive
[23]
  Activity: inactive
[24]
  Activity: inactive
[25]
  Activity: inactive
[26]
  Activity: inactive
[27]
  Activity: inactive
[28]
  Activity: inactive
[29]
  Activity: inactive
[30]
  Activity: inactive
[31]
  Activity: inactive
[32]
  Activity: inactive
[33]
  Activity: inactive
[34]
  Activity: inactive
[35]
  Activity: inactive
[36]
  Activity: inactive
[37]
  Activity: inactive

## CCCOc1ccn2c(C(C)=O)cc(-c3cccc(OC)c3)c2c1
[2]
  Activity: inactive
[3]
  Activity: inactive
[4]
  Activity: inactive
[5]
  Activity: inactive
[6]
  Activity: inactive
[7]
  Activity: inactive
[8]
  Activity: inactive
[9]
  Activity: inactive
[10]
  Activity: inactive
[11]
  Activity: inactive
[12]
  Activity: inactive
[13]
  Activity: inactive
[14]
  Activity: inactive
Peregrin (Homo sapiens)
  Activity: inactive
[15]
  Activity: inactive
[16]
  Activity: inactive
[17]
  Activity: inactive
[18]
  Activity: inactive
[19]
  Activity: inactive
[20]
  Activity: inactive
[21]
  Activity: inactive
[22]
  Activity: inactive
[23]
  Activity: inactive
[24]
  Activity: inactive
[25]
  Activity: inactive
[26]
  Activity: inactive
[27]
  Activity: inactive
[28]
  Activity: inactive
[29]
  Activity: inactive
[30]
  Activity: inactive
[31]
  Activity: inactive
[32]
  Activity: inactive
[33]
  Activity: inactive
[38]
  Activity: inactive
[34]
  Activity: inactive
[35]
  Activity: inactive
[36]
  Activity: inactive
[37]
  Activity: inactive
[39]
  Activity: inactive
